Reference: ChEMBL document CHEMBL4376874, “Discovery of Potent and Selective Epidermal Growth Factor Receptor (EGFR) Bifunctional Small-Molecule Degraders” (J Med Chem, 2020)
Activity calls are given as the source filed them. The calls are words filed in the database; no cut-off is given here.

Legend:
NCI-H3255 [1] = assay: Antiproliferative activity against human H3255 cells measured after 3 days by CCK8 assay; type: functional, cell-based
Outline: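 H3255 cells seeded 4000/well the night before, then exposed to serial dilutions for 3 days. Growth read by Cell Counting Kit-8; three independent experiments. IC50 from nonlinear regression (log inhibitor vs response, variable slope).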

[2] = target: Epidermal growth factor receptor (Homo sapiens, UniProt P00533, L858R); parameters: species or system Hofmanni bacterium
[3] = target: T1, Epidermal growth factor receptor (Homo sapiens, UniProt P00533); assay: Binding affinity to human wild-type partial length EGFR (R669 to V1011 residues) expressed in bacterial expression system by kinomescan assay
[4] = tested on: von Hippel-Lindau disease tumor suppressor/Epidermal growth factor receptor (Homo sapiens), P00533+P40337 [UNDEFINED MUTATION]; assay: Protac activity at VHL/EGFR exon 19 deletion mutant in human HCC827 cells assessed as induction of EGFR degradation at up to 1 uM treated 8 hrs post serum starvation measured after 16 hrs by Western blot analysis; type: cell-based
Outline: (§1)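 Cultured to 80% confluence in RPMI/1640 with 20% FBS at 37 °C and 5% CO2, then switched to serum-free medium for 8 h. Degraders were added over a concentration range up to 10 μM for 16 h, with gefitinib at 1 μM as reference. Lysates in Laemmli buffer were immunoblotted for EGFR, p-EGFR and p-AKT. DC50 came from band quantification by nonlinear regression (variable slope).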

[5] = tested on: von Hippel-Lindau disease tumor suppressor/Epidermal growth factor receptor (Homo sapiens), P00533+P40337 [UNDEFINED MUTATION]; assay: Protac activity at VHL/EGFR exon 19 deletion mutant in human HCC827 cells assessed as induction of EGFR degradation up to 500 nM treated 8 hrs post serum starvation measured after 16 hrs by Western blot analysis; type: cell-based
[6] = tested on: von Hippel-Lindau disease tumor suppressor/Epidermal growth factor receptor (Homo sapiens), P00533+P40337 [L858R]; assay: Protac activity at VHL/EGFR L858R mutant in human H3255 cells assessed as reduction in AKT phosphorylation up to 10 uM treated 8 hrs post serum starvation measured after 16 hrs by Western blot analysis; type: cell-based
[7] = tested on: von Hippel-Lindau disease tumor suppressor/Epidermal growth factor receptor (Homo sapiens), P00533+P40337 [L858R]; assay: Protac activity at VHL/EGFR L858R mutant in human H3255 cells assessed as reduction in EGFR autophosphorylation up to 10 uM treated 8 hrs post serum starvation measured after 16 hrs by Western blot analysis; type: cell-based
[8] = tested on: von Hippel-Lindau disease tumor suppressor/Epidermal growth factor receptor (Homo sapiens), P00533+P40337 [UNDEFINED MUTATION]; assay: Protac activity at VHL/EGFR exon 19 deletion mutant in human HCC827 cells assessed as reduction in AKT phosphorylation up to 10 uM treated 8 hrs post serum starvation measured after 16 hrs by Western blot analysis; type: cell-based
[9] = tested on: von Hippel-Lindau disease tumor suppressor/Epidermal growth factor receptor (Homo sapiens), P00533+P40337 [UNDEFINED MUTATION]; assay: Protac activity at VHL/EGFR exon 19 deletion mutant in human HCC827 cells assessed as induction of EGFR degradation at 1 to 10 uM treated 8 hrs post serum starvation measured after 16 hrs by Western blot analysis; type: cell-based; outline: as §1
[10] = tested on: von Hippel-Lindau disease tumor suppressor/Epidermal growth factor receptor (Homo sapiens), P00533+P40337 [L858R]; assay: Protac activity at VHL/EGFR L858R mutant in human H3255 cells assessed as induction of EGFR degradation up to 500 nM treated 8 hrs post serum starvation measured after 16 hrs by Western blot analysis; type: cell-based; outline: as §1
[11] = tested on: von Hippel-Lindau disease tumor suppressor/Epidermal growth factor receptor (Homo sapiens), P00533+P40337 [L858R]; assay: Protac activity at VHL/EGFR L858R mutant in human H3255 cells assessed as induction of EGFR degradation at 1 to 10 uM treated 8 hrs post serum starvation measured after 16 hrs by Western blot analysis; type: cell-based; outline: as §1
[12] = tested on: von Hippel-Lindau disease tumor suppressor/Epidermal growth factor receptor (Homo sapiens), P00533+P40337 [UNDEFINED MUTATION]; assay: Protac activity at VHL/EGFR exon 19 deletion mutant in human HCC827 cells assessed as reduction in EGFR autophosphorylation up to 10 uM treated 8 hrs post serum starvation measured after 16 hrs by Western blot analysis; type: cell-based
[13] = tested on: Epidermal growth factor receptor (Homo sapiens), P00533 [L858R]; assay: Induction of EGFR L858R degradation in human H3255 cells up to 100 nM treated 8 hrs post serum starvation measured after 16 hrs by Western blot analysis; type: cell-based
[14] = tested on: Epidermal growth factor receptor (Homo sapiens), P00533 [L858R]; assay: Induction of EGFR L858R degradation in human H3255 cells assessed as reduction in EGFR autophosphorylation up to 100 nM treated 8 hrs post serum starvation measured after 16 hrs by Western blot analysis; type: cell-based
[15] = tested on: Epidermal growth factor receptor (Homo sapiens), P00533 [UNDEFINED MUTATION]; assay: Induction of EGFR exon 19 deletion mutant degradation in human HCC827 cells assessed as reduction in AKT phosphorylation up to 100 nM treated 8 hrs post serum starvation measured after 16 hrs by Western blot analysis; type: cell-based
[16] = tested on: Epidermal growth factor receptor (Homo sapiens), P00533 [UNDEFINED MUTATION]; assay: Induction of EGFR exon 19 deletion mutant degradation in human HCC827 cells up to 100 nM treated 8 hrs post serum starvation measured after 16 hrs by Western blot analysis; type: cell-based
[17] = tested on: Epidermal growth factor receptor (Homo sapiens), P00533 [UNDEFINED MUTATION]; assay: Induction of EGFR exon 19 deletion mutant degradation in human HCC827 cells assessed as reduction in EGFR autophosphorylation up to 100 nM treated 8 hrs post serum starvation measured after 16 hrs by Western blot analysis; type: cell-based
[18] = tested on: Epidermal growth factor receptor (Homo sapiens), P00533 [L858R]; assay: Induction of EGFR L858R degradation in human H3255 cells assessed as reduction in ATK phosphorylation up to 100 nM treated 8 hrs post serum starvation measured after 16 hrs by Western blot analysis; type: cell-based
[19] = tested on: Protein cereblon/Epidermal growth factor receptor (Homo sapiens), P00533+Q96SW2 [UNDEFINED MUTATION]; assay: Protac activity at CRBN/EGFR exon 19 deletion mutant in human HCC827 cells assessed as induction of EGFR degradation at up to 1 uM treated 8 hrs post serum starvation measured after 16 hrs by Western blot analysis; type: cell-based
HCC827 [20] = assay: Up regulation of DAD1 expression in human HCC827 cells at 100 nM measured after 16 hrs by LC-MS analysis; type: functional, cell-based
Outline: (§2)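 HCC-827 cells serum-starved 8 h, then treated at 100 nM for 16 h. Collected for label-free quantitative LC–MS proteomics; LFQ intensity compared between treated and control groups; three independent experiments.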

[21] = Toxicity in Swiss albino mouse assessed as clinical changes at 50 mg/kg, ip; type: organism-based; settings: in vivo
[22] = target: T1, Epidermal growth factor receptor; assay: Induction of wild-type EGFR degradation in human OVCAR8 cells at up to 10 uM treated 8 hrs post serum starvation measured after 16 hrs by Western blot analysis; type: cell-based
HCC827 [23] = assay: Up regulation of HMGCS1 expression in human HCC827 cells at 100 nM measured after 16 hrs by LC-MS analysis; type: functional, cell-based; outline: as §2
HCC827 [24] = assay: Effect on AKT level in human HCC827 cells up to 10 uM treated 8 hrs post serum starvation measured after 16 hrs by Western blot analysis; type: ADME, cell-based; settings: hcc827, 16 h
HCC827 [25] = assay: Up regulation of SEC61G expression in human HCC827 cells at 100 nM measured after 16 hrs by LC-MS analysis; type: functional, cell-based; outline: as §2
[26] = Cmax in Swiss albino mouse at 50 mg/kg, ip measured after 24 hrs; type: ADME, organism-based; parameters: dose 50 mg/kg, route intraperitoneal; settings: in vivo
HCC827 [27] = assay: Down regulation of NGDN expression in human HCC827 cells at 100 nM measured after 16 hrs by LC-MS analysis; type: functional, cell-based; outline: as §2
[28] = Cmax in Swiss albino mouse at 50 mg/kg, ip measured after 8 hrs; type: ADME, organism-based; parameters: dose 50 mg/kg, route intraperitoneal; settings: in vivo
NCI-H3255 [29] = assay: Effect on AKT level in human H3255 cells up to 10 uM treated 8 hrs post serum starvation measured after 16 hrs by Western blot analysis; type: ADME, cell-based; settings: nci-h3255, 16 h
[30] = target: von Hippel-Lindau disease tumor suppressor/Epidermal growth factor receptor (Homo sapiens, UniProt P00533+P40337, L858R)
HCC827 [31] = assay: Up regulation of BIN1 expression in human HCC827 cells at 100 nM measured after 16 hrs by LC-MS analysis; type: functional, cell-based; outline: as §2
HCC827 [32] = assay: Up regulation of RRM2 expression in human HCC827 cells at 100 nM measured after 16 hrs by LC-MS analysis; type: functional, cell-based; outline: as §2
[33] = target: T1, Epidermal growth factor receptor; assay: Induction of wild-type EGFR degradation in human H1299 cells at up to 10 uM treated 8 hrs post serum starvation measured after 16 hrs by Western blot analysis; type: cell-based
[34] = target: von Hippel-Lindau disease tumor suppressor/Epidermal growth factor receptor (Homo sapiens, UniProt P00533+P40337); assay: Protac activity at VHL/EGFR exon 19 deletion mutant in human HCC827 cells assessed as induction of EGFR degradation treated 8 hrs post serum starvation measured after 16 hrs by Western blot analysis
HCC827 [35] = assay: Down regulation of TXNIP expression in human HCC827 cells at 100 nM measured after 16 hrs by LC-MS analysis; type: functional, cell-based; outline: as §2

For `COc1cc2ncnc(Nc3ccc(F)c(Cl)c3)c2cc1OCCCN1CCN(C(=O)CCCCCCCCCC(=O)N[C@H](C(=O)N2C[C@@H](O)C[C@@H]2C(=O)NCc2ccc(-c3scnc3C)cc2)C(C)(C)C)CC1`, the Activity (NCI-H3255 [1]) was “Active”, the Kd [2] was 9 nM and the Kd [3] was 8.6 nM.

For `COc1cc2ncnc(Nc3ccc(F)c(Cl)c3)c2cc1OCCCN1CCN(C(=O)CCOCCOCCOCCOCCOCCC(=O)N[C@H](C(=O)N2C[C@H](O)C[C@H]2C(=O)NCc2ccc(-c3scnc3C)cc2)C(C)(C)C)CC1`, the Activity [4] was “inactive”.

With `COc1cc2ncnc(Nc3ccc(F)c(Cl)c3)c2cc1OCCCCCOCCOCCC(=O)N[C@H](C(=O)N1C[C@H](O)C[C@H]1C(=O)NCc1ccc(-c2scnc2C)cc1)C(C)(C)C` the Activity [5] was “Active”, the Activity [6] was “Active” and the Activity (NCI-H3255 [1]) was “Active”. For the same compound, the Activity [7] was “Active”, the Activity [8] was “Active” and the Activity [9] was “inactive”. For the same compound, the Activity [10] was “Active”, the Activity [11] was “inactive” and the Activity [12] was “Active”.

For `COc1cc2ncnc(Nc3ccc(F)c(Cl)c3)c2cc1OCCCN1CCN(C(=O)CCOCCC(=O)N[C@H](C(=O)N2C[C@H](O)C[C@H]2C(=O)NCc2ccc(-c3scnc3C)cc2)C(C)(C)C)CC1`, the Activity [4] was “inactive”.

In the case of `COc1cc2ncnc(Nc3ccc(F)c(Cl)c3)c2cc1OCCCN1CCN(CCC(=O)NCCCCCCCCOc2cccc3c2C(=O)N(C2CCC(=O)N(C)C2=O)C3=O)CC1` (configuration not stated), the Activity [13] is reported as “inactive”, the Activity [14] is reported as “Active” and the Activity (NCI-H3255 [1]) is reported as “Active”. For the same compound, the Kd [2] was 4.3 nM, the Activity [15] was “Active” and the Activity [16] was “inactive”. For the same compound, the Kd [3] was 3 nM, the Activity [17] was “Active” and the Activity [18] was “Active”.

With `COc1cc2ncnc(Nc3ccc(F)c(Cl)c3)c2cc1OCCCN1CCN(CCC(=O)NCCCCCCNc2cccc3c2C(=O)N(C2CCC(=O)NC2=O)C3=O)CC1` (configuration not stated) the Activity [19] was “Active”.

In the case of `COc1cc2ncnc(Nc3ccc(F)c(Cl)c3)c2cc1OCCCN1CCN(C(=O)CCOCCOCCOCCC(=O)N[C@H](C(=O)N2C[C@H](O)C[C@H]2C(=O)NCc2ccc(-c3scnc3C)cc2)C(C)(C)C)CC1`, the Activity [4] is reported as “inactive”.

In the case of `COc1cc2ncnc(Nc3ccc(F)c(Cl)c3)c2cc1OCCCN1CCN(C(=O)CCCCCCCCCC(=O)N[C@H](C(=O)N2C[C@H](O)C[C@H]2C(=O)NCc2ccc(-c3scnc3C)cc2)C(C)(C)C)CC1`, the Activity (HCC827 [20]) is reported as “Active”, the Activity [21] is reported as “Non-Toxic” and the Activity [22] is reported as “Not Active”. For the same compound, the Activity (HCC827 [23]) was “Active”, the Activity (HCC827 [24]) was “Non-Toxic” and the Activity (HCC827 [25]) was “Active”. For the same compound, the Activity (NCI-H3255 [1]) was “Active”, the Cmax [26] was 1000 nM and the Activity (HCC827 [27]) was “Active”. The Cmax [28] was 5 µM, the Activity (NCI-H3255 [29]) was “Non-Toxic” and the DC50 [30] was 3.3 nM. The Activity (HCC827 [31]) was “Active”, the Kd [2] was 12 nM and the Activity (HCC827 [32]) was “Active”. For the same compound, the Activity [33] was “Not Active”, the Kd [3] was 11 nM and the DC50 [34] was 5 nM. The Activity (HCC827 [35]) was “Active”.

With `COc1cc2ncnc(Nc3ccc(F)c(Cl)c3)c2cc1OCCCN1CCOCC1` the Activity (NCI-H3255 [1]) was “Active”.

With `COc1cc2ncnc(Nc3ccc(F)c(Cl)c3)c2cc1OCCCN1CCN(CCC(=O)NCCOCCOCCOCCOCCOCCNc2cccc3c2C(=O)N(C2CCC(=O)NC2=O)C3=O)CC1` (configuration not stated) the Activity [19] was “Active”.

In the case of `COc1cc2ncnc(Nc3ccc(F)c(Cl)c3)c2cc1OCCCN1CCN(CCC(=O)NCCOCCNc2cccc3c2C(=O)N(C2CCC(=O)NC2=O)C3=O)CC1` (configuration not stated), the Activity [19] is reported as “Active”.
